Measured values published in ChEMBL document CHEMBL1150393, “Evaluation of radiolabeled (hetero)aromatic analogues of N-(2-diethylaminoethyl)-4-iodobenzamide for imaging and targeted radionuclide therapy of melanoma” (J Med Chem, 2008).

How the values were obtained:
Details in all cases: in vivo
[1] = Biodistribution in tumor of C57BL/6 mouse bearing mouse B16-F0 cells at 0.74 to 0.92 MBq, iv after 3 hrs; format: ADME, organism-based, Neoplasm
Summary of the method: (§1)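 [¹²⁵I]-labelled compound given iv by tail vein (0.1 µmol per mouse) to male C57BL6 mice bearing s.c. B16-F0 flank tumours (5 × 10⁵ cells in PBS). Two mice per time point were killed by CO₂, frozen in liquid nitrogen and cut into 40 µm cryosections, eight slices per mouse. Slice radioactivity was read on a multiwire proportional counter, converted to kBq/g and reported as %ID/g.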

[2] = Biodistribution in tumor of C57BL/6 mouse bearing mouse B16-F0 cells at 0.74 to 0.92 MBq, iv after 6 hrs; format: ADME, organism-based, Neoplasm; summary of the method: as §1
[3] = Biodistribution in tumor of C57BL/6 mouse bearing mouse B16-F0 cells at 0.74 to 0.92 MBq, iv after 24 hrs; format: ADME, organism-based, Neoplasm; summary of the method: as §1
[4] = Ratio of drug level in tumor to lung of C57BL/6 mouse bearing mouse B16-F0 cells at 0.74 to 0.92 MBq, iv after 6 hrs; format: ADME, organism-based
Summary of the method: (§2)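 Tumour and organ radioactive concentrations came from whole-body cryosection counting (40 µm slices, eight per mouse, two mice per time) after tail-vein injection of the [¹²⁵I]-labelled compound (0.1 µmol) into male C57BL6 mice bearing s.c. B16-F0 melanoma. Each value is the ratio of the tumour concentration to the organ concentration.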

[5] = Ratio of drug level in tumor to brain of C57BL/6 mouse bearing mouse B16-F0 cells at 0.74 to 0.92 MBq, iv after 3 hrs; format: ADME, organism-based; summary of the method: as §2
[6] = Ratio of drug level in tumor to brain of C57BL/6 mouse bearing mouse B16-F0 cells at 0.74 to 0.92 MBq, iv after 6 hrs; format: ADME, organism-based; summary of the method: as §2
[7] = test system: Brain; assay: Biodistribution in brain of C57BL/6 mouse bearing mouse B16-F0 cells at 0.74 to 0.92 MBq, iv after 1 hr; format: ADME, organism-based
Summary of the method: (§3)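 Male C57BL6 mice with s.c. left-flank B16-F0 melanoma (5 × 10⁵ cells in PBS). Two mice per time point frozen in liquid nitrogen after CO₂ sacrifice. Eight 40 µm whole-body cryosections per mouse read by multiwire proportional counter. cpm/mm² converted to kBq/g and expressed as %ID/g.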

[8] = test system: Brain; assay: Biodistribution in brain of C57BL/6 mouse bearing mouse B16-F0 cells at 0.74 to 0.92 MBq, iv after 3 hrs; format: ADME, organism-based; summary of the method: as §3
[9] = test system: Brain; assay: Biodistribution in brain of C57BL/6 mouse bearing mouse B16-F0 cells at 0.74 to 0.92 MBq, iv after 6 hrs; format: ADME, organism-based; summary of the method: as §3
[10] = Biodistribution in intestinal content of C57BL/6 mouse bearing mouse B16-F0 cells at 0.74 to 0.92 MBq, iv after 3 hrs; format: ADME, organism-based; summary of the method: as §3
[11] = Biodistribution in Stomach content of C57BL/6 mouse bearing mouse B16-F0 cells at 0.74 to 0.92 MBq, iv after 3 hrs; format: ADME, organism-based; summary of the method: as §3
[12] = test system: Muscle tissue; assay: Biodistribution in muscle of C57BL/6 mouse bearing mouse B16-F0 cells at 0.74 to 0.92 MBq, iv after 6 hrs; format: ADME, organism-based; summary of the method: as §3
[13] = test system: Pancreas; assay: Biodistribution in pancreas of C57BL/6 mouse bearing mouse B16-F0 cells at 0.74 to 0.92 MBq, iv after 1 hr; format: ADME, organism-based; summary of the method: as §3
[14] = test system: Pancreas; assay: Biodistribution in pancreas of C57BL/6 mouse bearing mouse B16-F0 cells at 0.74 to 0.92 MBq, iv after 3 hrs; format: ADME, organism-based; summary of the method: as §3
[15] = test system: Spleen; assay: Biodistribution in spleen of C57BL/6 mouse bearing mouse B16-F0 cells at 0.74 to 0.92 MBq, iv after 6 hrs; format: ADME, organism-based; summary of the method: as §1
[16] = test system: Kidney; assay: Biodistribution in kidney of C57BL/6 mouse bearing mouse B16-F0 cells at 0.74 to 0.92 MBq, iv after 1 hr; format: ADME, organism-based; summary of the method: as §3
[17] = test system: Kidney; assay: Biodistribution in kidney of C57BL/6 mouse bearing mouse B16-F0 cells at 0.74 to 0.92 MBq, iv after 6 hrs; format: ADME, organism-based; summary of the method: as §3
[18] = Biodistribution in uvea of C57BL/6 mouse bearing mouse B16-F0 cells at 0.74 to 0.92 MBq, iv after 3 hrs; format: ADME, organism-based, Uveal tract; summary of the method: as §1
[19] = Biodistribution in uvea of C57BL/6 mouse bearing mouse B16-F0 cells at 0.74 to 0.92 MBq, iv after 24 hrs; format: ADME, organism-based, Uveal tract; summary of the method: as §1
[20] = Biodistribution in gall bladder of C57BL/6 mouse bearing mouse B16-F0 cells at 0.74 to 0.92 MBq, iv after 6 hrs; format: ADME, organism-based; summary of the method: as §3
[21] = Biodistribution in intestinal content of C57BL/6 mouse bearing mouse B16-F0 cells at 0.74 to 0.92 MBq, iv after 24 hrs; format: ADME, organism-based; summary of the method: as §3
[22] = Biodistribution in Stomach content of C57BL/6 mouse bearing mouse B16-F0 cells at 0.74 to 0.92 MBq, iv after 72 hrs; format: ADME, organism-based; summary of the method: as §3
[23] = test system: Thyroid gland; assay: Biodistribution in thyroid of C57BL/6 mouse bearing mouse B16-F0 cells at 0.74 to 0.92 MBq, iv after 1 hr; format: ADME, organism-based; summary of the method: as §1
[24] = test system: Thyroid gland; assay: Biodistribution in thyroid of C57BL/6 mouse bearing mouse B16-F0 cells at 0.74 to 0.92 MBq, iv after 6 hrs; format: ADME, organism-based; summary of the method: as §1
[25] = test system: Thyroid gland; assay: Biodistribution in thyroid of C57BL/6 mouse bearing mouse B16-F0 cells at 0.74 to 0.92 MBq, iv after 24 hrs; format: ADME, organism-based; summary of the method: as §1
[26] = test system: Pancreas; assay: Biodistribution in pancreas of C57BL/6 mouse bearing mouse B16-F0 cells at 0.74 to 0.92 MBq, iv after 6 hrs; format: ADME, organism-based; summary of the method: as §3
[27] = test system: Thyroid gland; assay: Biodistribution in thyroid of C57BL/6 mouse bearing mouse B16-F0 cells at 0.74 to 0.92 MBq, iv after 72 hrs; format: ADME, organism-based; summary of the method: as §1
[28] = Ratio of drug level in tumor to liver of C57BL/6 mouse bearing mouse B16-F0 cells at 0.74 to 0.92 MBq, iv after 24 hrs; format: ADME, organism-based; summary of the method: as §2
[29] = Ratio of drug level in tumor to lung of C57BL/6 mouse bearing mouse B16-F0 cells at 0.74 to 0.92 MBq, iv after 24 hrs; format: ADME, organism-based; summary of the method: as §2
[30] = test system: Liver; assay: Biodistribution in liver of C57BL/6 mouse bearing mouse B16-F0 cells at 0.74 to 0.92 MBq, iv after 24 hrs; format: ADME, organism-based; summary of the method: as §3
[31] = test system: Lung; assay: Biodistribution in lung of C57BL/6 mouse bearing mouse B16-F0 cells at 0.74 to 0.92 MBq, iv after 24 hrs; format: ADME, organism-based; summary of the method: as §3
[32] = test system: Spleen; assay: Biodistribution in spleen of C57BL/6 mouse bearing mouse B16-F0 cells at 0.74 to 0.92 MBq, iv after 24 hrs; format: ADME, organism-based; summary of the method: as §1
[33] = test system: Kidney; assay: Biodistribution in kidney of C57BL/6 mouse bearing mouse B16-F0 cells at 0.74 to 0.92 MBq, iv after 24 hrs; format: ADME, organism-based; summary of the method: as §3
[34] = test system: Spleen; assay: Biodistribution in spleen of C57BL/6 mouse bearing mouse B16-F0 cells at 0.74 to 0.92 MBq, iv after 72 hrs; format: ADME, organism-based; summary of the method: as §1

SMILES	Drug uptake [1]	Drug uptake [2]	Drug uptake [3]	Ratio [4]	Ratio [5]	Drug uptake [7]	Drug uptake [8]	Drug uptake [10]	Drug uptake [11]	Drug uptake [12]	Drug uptake [13]	Drug uptake [15]	Drug uptake [16]	Drug uptake [17]	Drug uptake [18]	Drug uptake [19]	Drug uptake [21]	Drug uptake [23]	Drug uptake [24]	Drug uptake [25]	other results
CCN(CC)CCNC(=O)c1ccc2cc([125I])ccc2c1.Cl	11.4 % ID/g	9 % ID/g	7 % ID/g	4.22	14.6	4.37 % ID/g	0.78 % ID/g	25.85 % ID/g	24.69 % ID/g	0.38 % ID/g	10.18 % ID/g	8.05 % ID/g	13.3 % ID/g	3.07 % ID/g	13.9 % ID/g	12.28 % ID/g					Ratio [6]: 35.8; Drug uptake [9]: 0.25 % ID/g; Drug uptake [14]: 8.19 % ID/g
CCN(CC)CCNC(=O)c1ccc2cncc([125I])c2n1.Cl.Cl	13.9 % ID/g	11.4 % ID/g	8.4 % ID/g	9.03	32.18	0.35 % ID/g		47.65 % ID/g	9.76 % ID/g	0.24 % ID/g	1.78 % ID/g		4.01 % ID/g	1.2 % ID/g	20.3 % ID/g	10 % ID/g	0.82 % ID/g	20.16 % ID/g	56.95 % ID/g	115.66 % ID/g	Drug uptake [20]: 28.67 % ID/g; Drug uptake [22]: 2.13 % ID/g
CCN(CC)CCNC(=O)c1ccc([125I])nc1.Cl.Cl	9.3 % ID/g	7 % ID/g	2.7 % ID/g	2.17	42.14	0.64 % ID/g	0.22 % ID/g	4.94 % ID/g	42.71 % ID/g	0.53 % ID/g	3.94 % ID/g	2.35 % ID/g	6.08 % ID/g	3.5 % ID/g	12.69 % ID/g	6.07 % ID/g		25.29 % ID/g	7.92 % ID/g	111.3 % ID/g	Drug uptake [20]: 4.9 % ID/g; Ratio [6]: 58.08; Drug uptake [9]: 0.12 % ID/g; Drug uptake [14]: 2.53 % ID/g; Drug uptake [26]: 2.27 % ID/g; Drug uptake [27]: 178.8 % ID/g
CCN(CC)CCNC(=O)c1c[nH]c2ccc([125I])cc2c1=O.Cl.Cl	4.1 % ID/g	5.8 % ID/g	2.7 % ID/g	38.73		0.07 % ID/g		90.12 % ID/g	9.93 % ID/g	0.01 % ID/g	5.74 % ID/g	0.26 % ID/g	2.8 % ID/g	0.2 % ID/g	5.66 % ID/g	3.5 % ID/g	1.62 % ID/g		8.55 % ID/g	5.09 % ID/g	Ratio [28]: 39.14; Ratio [29]: 68.5; Ratio [6]: 72.6; Drug uptake [9]: 0.08 % ID/g; Drug uptake [30]: 0.07 % ID/g; Drug uptake [14]: 0.96 % ID/g; Drug uptake [26]: 1.08 % ID/g; Drug uptake [31]: 0.04 % ID/g; Drug uptake [32]: 0.15 % ID/g; Drug uptake [33]: 0.03 % ID/g; Drug uptake [27]: 9.83 % ID/g
CCN(CC)CCNC(=O)c1cnc2cc([125I])ccc2n1.Cl.Cl	27.7 % ID/g	40.7 % ID/g	21.7 % ID/g	9.13	26.87	2.34 % ID/g	1.03 % ID/g	17.45 % ID/g	20.33 % ID/g	0.87 % ID/g	7.6 % ID/g		16.46 % ID/g	7.69 % ID/g	24.79 % ID/g	32.44 % ID/g			83.77 % ID/g	94.22 % ID/g	Drug uptake [20]: 33.38 % ID/g; Ratio [28]: 14.54; Drug uptake [22]: 2.23 % ID/g; Drug uptake [30]: 1.49 % ID/g
CCN(CC)CCNC(=O)c1cc2cc([125I])ccc2o1.Cl	7.5 % ID/g	7.8 % ID/g	5 % ID/g	13.3	31.29	1.46 % ID/g	0.24 % ID/g	138.09 % ID/g	16.07 % ID/g	0.19 % ID/g		11.34 % ID/g	6.5 % ID/g	1.82 % ID/g	20.11 % ID/g	9.95 % ID/g	2.33 % ID/g	16.78 % ID/g	40.63 % ID/g	30.38 % ID/g	Ratio [28]: 11.2; Drug uptake [30]: 0.45 % ID/g; Drug uptake [27]: 15.7 % ID/g
CCN(CC)CCNC(=O)c1cc2c([125I])cccc2cn1.Cl.Cl	7.1 % ID/g	7.9 % ID/g	7.1 % ID/g	3.86	79.11	0.3 % ID/g	0.09 % ID/g	68.64 % ID/g	19.05 % ID/g		2.39 % ID/g		4.62 % ID/g	2.11 % ID/g	13.87 % ID/g	14.55 % ID/g	1.7 % ID/g	16.88 % ID/g	48.93 % ID/g	88.65 % ID/g	Ratio [28]: 16.4; Drug uptake [30]: 0.43 % ID/g; Drug uptake [34]: 1.62 % ID/g; Drug uptake [27]: 132.79 % ID/g
